We go through 18 compounds from ChEMBL document CHEMBL1134290, “A novel anti-ischemic ATP-sensitive potassium channel (K(ATP)) opener without vasorelaxation: N-(6-aminobenzopyranyl)-N'-benzyl-N' '-cyanoguanidine analogue” (J Med Chem, 2001).

For test [1], the species on record is Rattus norvegicus. As to the kind of experiment: (§1) Reduction rate of LDH release from neuronal cells injured by iron […]. In kind it is functional. In a few lines: (§2)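 Cortical neurons from E17-18 rat embryos, cultured 7-9 days at 37 °C, 5% CO2. Serum lowered to 0.2% in MEM. Pretreated 30 min with compound in DMSO (final ≤0.2%), then FeSO4 at 50 µM final for 24 h. LDH released into medium measured; reduction of LDH release taken relative to control. Four determinations averaged.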
In general terms: LDH leaks from cells whose membrane has failed.

The species named for test [2] is Rattus norvegicus. The description is as §1. In kind it is functional, cell-based.
For test [3], the system named is Rattus norvegicus. As to the kind of experiment: Ratio of myocardial infarct zone to area at risk (IZ/AAR) in ischemic myocardium damage rat model (Cardioprotective effect) at 0.3 mg/Kg. In kind it is functional. The procedure, abridged:
(§3)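 Male Sprague-Dawley rats (350-450 g), pentobarbital 75 mg/kg i.p., ventilated 60/min at 10 mL/kg, 37 °C. Vehicle or compound given via femoral vein over 30 min, with or without glibenclamide or 5-HD. Left coronary occlusion 45 min, reperfusion 90 min. Risk zone marked by Evans blue after reocclusion. LV slices stained with TTC at 37 °C, pH 7.4, 15 min. Infarct area summed, divided by AAR weight; n = 3 or more.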

Test [4] has as its system Rattus norvegicus. Nature of the test: Ratio of myocardial infarct zone to area at risk […] in ischemic myocardium damage rat model (Cardioprotective effect) at 0.3 mg/Kg. The format is functional. In a few lines:
as §3

The species named for test [5] is Rattus norvegicus. As to the kind of experiment: Inhibition of methoxamine-contracted rat aorta (Vasorelaxant potency). The format is functional. In a few lines: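 Rat aortic rings (Sprague-Dawley, 350-450 g; 3 mm rings, adipose removed) held in oxygenated modified Krebs-Henseleit PSS at 37 °C under 2 g resting tension, stabilised 1 h. Once methoxamine contraction reached a maintained maximum, compound added cumulatively at 1, 3, 10, 30 µM. Relaxation taken as change in maximal methoxamine constriction and plotted as concentration-relaxation curve.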

Test [6] is filed under the species Rattus norvegicus. Nature of the test: Reduction rate of LDH release from rat neuronal cells injured by iron […]. In kind it is functional. The procedure, abridged: as §2
In test [7] the test system is Rattus norvegicus. Nature of the test: Ratio of myocardial infarct zone to area at risk […] in ischemic myocardium damage rat model (Cardioprotective effect) in the presence of 5-HD (10 mg/kg). The format is functional. The procedure, abridged: as §3
The subject of test [8] is Rattus norvegicus. As to the kind of experiment: Ratio of myocardial infarct zone to area at risk […] in ischemic myocardium damage rat model (Cardioprotective effect) in the presence of Gliben 1 mg/kg. The format is functional. The procedure, abridged:
as §3

Test [9] concerns Rattus norvegicus. Nature of the test: Ratio of myocardial infarct zone to area at risk(IZ/AAR)in ischemic myocardium damage rat model (Cardioprotective effect) at 1 mg/kg; Not determined. In kind it is functional. The procedure, abridged:
as §3

Test [10] relates to Rattus norvegicus. Nature of the test: Ratio of myocardial infarct zone to area at risk(IZ/AAR)in ischemic myocardium damage rat model (Cardioprotective effect) at 0.1 mg/kg. The format is functional. The procedure, abridged: as §3
For test [11], the system named is Rattus norvegicus. As to the kind of experiment: Ratio of myocardial infarct zone to area at risk(IZ/AAR)in ischemic myocardium damage rat model (Cardioprotective effect) at 0.3 mg/kg; Not determined. In kind it is functional. The procedure, abridged:
as §3

Test [12] concerns Rattus norvegicus. As to the kind of experiment: Ratio of myocardial infarct zone to area at risk […] in ischemic myocardium damage rat model (Cardioprotective effect) at 1 mg/Kg. In kind it is functional. In a few lines: as §3
Test [13] deals with Rattus norvegicus. As to the kind of experiment: Ratio of myocardial infarct zone to area at risk […] in ischemic myocardium damage rat model (Cardioprotective effect) at 0.1 mg/Kg. The format is functional. In a few lines: as §3
The subject of test [14] is Rattus norvegicus. As to the kind of experiment: Ratio of myocardial infarct zone to area at risk (IZ/AAR) in ischemic myocardium damage rat model (Cardioprotective effect) in the presence of Gliben 1 mg/kg. In kind it is functional. In a few lines: as §3
The test system of test [15] is Rattus norvegicus. Nature of the test: Ratio of myocardial infarct zone to area at risk (IZ/AAR) in ischemic myocardium damage rat model (Cardioprotective effect) in the presence of 5-HD (10 mg/kg). The format is functional. The procedure, abridged:
as §3

In the case of `COC(OC)[C@]1(C)Oc2ccc([N+](=O)[O-])cc2[C@@H](N/C(=N/C#N)NCc2ccccc2)[C@@H]1O`, the inhibition (as a rule, the relative decrease from the control value, in per cent) at 30 µM in [1] was found to be 37%.
For `COC(OC)[C@@]1(C)Oc2ccc(N)cc2[C@H](/N=C(\NC#N)NCc2ccccc2)[C@H]1O`, it took 9.2 µM to reach half-maximal inhibition in test [2] (IC50). Besides, the Effect stood at 51% in test [3] and 33% in [4].
In [1], `COC(OC)[C@]1(C)Oc2ccc(NC(C)=O)cc2[C@H](/N=C(\NC#N)NCc2ccccc2)[C@@H]1O` showed an inhibition at 30 µM of 25%. The Effect in [3] is given as 45%; in [4], 41%.
As for `COC(OC)[C@]1(C)Oc2ccc([N+](=O)[O-])cc2[C@@H](/N=C(\NC#N)Nc2ccc(Cl)cc2)[C@@H]1O`, in test [5] (Rattus norvegicus, Aorta), the IC50 (commonly the concentration that gives 50% inhibition) is 17.5 µM. The same compound registered an inhibition at 30 µM in [1] of 61%. In addition, the Effect in [3] is recorded as 52%; in test [4], 37%.
As for `CC1(C)COC([C@]2(C)Oc3ccc(N)cc3[C@H](/N=C(\NC#N)NCc3ccccc3)[C@@H]2O)OC1`, the inhibition at 30 µM in test [1] stood at 60%. The results for the Effect in test [3] and in test [4] were 56% and 42%, respectively.
Consider `COC(OC)[C@]1(C)Oc2ccc([N+](=O)[O-])cc2[C@@H](/N=C(\NC#N)Nc2cccc(Cl)c2)[C@@H]1O`, for which, in [5] (Rattus norvegicus, Aorta), the IC50 stood at 30.5 µM. At 30 µM the inhibition in test [1] was 70%. The values for the Effect in test [3] and in test [4] were 40% and 47%, respectively.
With `COc1ccc(N/C(=N/[C@H]2c3cc([N+](=O)[O-])ccc3O[C@@](C)(C(OC)OC)[C@H]2O)NC#N)cc1`, the inhibition at 30 µM in test [1] worked out at 45%. Further, the Effect in test [3] was found to be 43%; in [4], 38%.
As for `COC(OC)[C@]1(C)Oc2ccc(N)cc2[C@@H](/N=C(\NC#N)NCc2ccccc2)[C@@H]1O`, half-maximal inhibition in test [2] (IC50) was put at 8 µM. Further, the Effect was 46% in [3] and 39% in test [4].
In turn, `COC(OC)[C@]1(C)Oc2ccc(N)cc2[C@H](/N=C(\NC#N)NCc2ccccc2)[C@H]1O` yielded an IC50 in test [2] of 4.1 µM. Further, the Effect is recorded as 51% in test [3] and 38% in [4].
`CC1(C)Oc2ccc(C#N)cc2[C@@H](/N=C(\NC#N)Nc2ccc(Cl)cc2)[C@@H]1O`: in test [5] (Rattus norvegicus, Aorta), the IC50 is 3.2 µM. In test [6], this compound gave an inhibition at 30 µM of 20%. Also, the Effect in test [3] and in test [4] was 39% in each case.
In test [1], `COC(OC)C1(C)Oc2ccc([N+](=O)[O-])cc2C(/N=C(\NC#N)Nc2ccc(Cl)cc2)[C@@H]1O` (single isomer, unassigned) showed an inhibition at 30 µM of 58%. Besides, the Effect in [3] and in [4] was 46% in each case.
In the case of `COC(OC)C1(C)Oc2ccc([N+](=O)[O-])cc2C(/N=C(\NC#N)NCc2ccccc2)[C@@H]1O` (single isomer, unassigned), the inhibition at 30 µM in test [1] came out at 7%. The Effect in test [3] is 49%; in test [4], 37%.
The corresponding values for `CC1(C2OCCO2)Oc2ccc(N)cc2C(/N=C(\NC#N)NCc2ccccc2)[C@@H]1O` (single isomer, unassigned) are 3.6%, 52% and 32%.
For `COC(OC)C1(C)Oc2ccc(NS(C)(=O)=O)cc2C(/N=C(\NC#N)NCc2ccccc2)[C@@H]1O` (single isomer, unassigned), in that order: 10%, 43% and 35%.
In the case of `COc1ccc(CN/C(=N/C2c3cc(N)ccc3OC(C)(C(OC)OC)[C@H]2O)NC#N)cc1` (single isomer, unassigned), in test [2], the IC50 worked out at 4.1 µM. In addition, the Effect in test [3] amounted to 42%; in test [4], 37%.
As for `COC(OC)C1(C)Oc2ccc(N)cc2C(/N=C(\NC#N)NCc2ccccc2)[C@@H]1O` (single isomer, unassigned), the Effect turned out to be 35% in [7]; 33% in [8]; 34% in test [9]; 42% in [10]; 37% in [11]; 37% in test [3]. Besides, the Effect stood at 35% in test [4]; 35% in [12]; 34% in test [13]; 51% in test [14]; 46% in test [15]. In [2], this compound showed a concentration for half-maximal inhibition (IC50) of 2.2 µM.
Regarding `COC(OC)C1(C)Oc2ccc([N+](=O)[O-])cc2C(N/C(=N/C#N)NCc2ccccc2)[C@H]1O` (single isomer, unassigned), the IC50 in test [5] (Rattus norvegicus, Aorta) stood at 7.3 µM.
`COC(OC)[C@@]1(C)Oc2ccc([N+](=O)[O-])cc2C(N/C(=N/C#N)NCc2ccccc2)[C@H]1O` (single isomer, unassigned) came in with an IC50 in test [5] of 9.8 µM. Besides, the Effect is recorded as 49% in test [3] and 38% in test [4].
